Results published in ChEMBL document CHEMBL2346608, “New annelated thieno[2,3-e][1,2,3]triazolo[1,5-a]pyrimidines, with potent anticancer activity, designed through VLAK protocol” (2013).

Legend:
Type in all cases: functional
MCF7 = test: Antiproliferative activity against human MCF7 cells after 48 hrs by sulforhodamine B assay; details: MCF7, 48 h
Summary of the method: (§1)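 Cells grown in RPMI 1640 with 5% FBS and 2 mM L-glutamine, plated at 5000–40,000 cells/well and preincubated 24 h at 37 °C, 5% CO2. Five drug concentrations (10-fold or ½-log dilutions from DMSO stocks) applied for 48 h. TCA-fixed (final 10% adherent, 16% suspension), SRB-stained, A515 read. Growth versus time-zero and control wells gave GI50, TGI, LC50.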

NCI-H460 = test: Antiproliferative activity against human NCI-H460 cells after 48 hrs by sulforhodamine B assay; details: NCI-H460, 48 h; summary of the method: as §1
HOP-92 = test: Antiproliferative activity against human HOP92 cells after 48 hrs by sulforhodamine B assay; details: HOP-92, 48 h; summary of the method: as §1
SNB-75 = test: Antiproliferative activity against human SNB75 cells after 48 hrs by sulforhodamine B assay; details: SNB-75, 48 h
Summary of the method: (§2)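 Cells in RPMI 1640 with 5% FBS and 2 mM L-glutamine were seeded at 5000–40,000/well according to doubling time and preincubated 24 h at 37 °C in 5% CO2. Time-zero plates were TCA-fixed when drug was added. Five 10-fold or ½-log dilutions from DMSO stocks were added for 48 h. After SRB staining, A515 was read and GI50 derived from [(Ti−Tz)/(C−Tz)]×100 = 50.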

Malme-3M = test: Antiproliferative activity against human MALME-3M cells after 48 hrs by sulforhodamine B assay; summary of the method: as §1
UACC-257 = test: Antiproliferative activity against human UACC257 cells after 48 hrs by sulforhodamine B assay; details: UACC-257, 48 h; summary of the method: as §2
PC-3 = test: Antiproliferative activity against human PC3 cells after 48 hrs by sulforhodamine B assay; details: PC-3, 48 h; summary of the method: as §1
OVCAR-4 = test: Antiproliferative activity against human OVCAR4 cells after 48 hrs by sulforhodamine B assay; details: OVCAR-4, 48 h; summary of the method: as §1
SK-MEL-5 = test: Antiproliferative activity against human SK-MEL-5 cells after 48 hrs by sulforhodamine B assay; details: SK-MEL-5, 48 h; summary of the method: as §1
MDA-MB-468 = test: Antiproliferative activity against human MDA-MB-468 cells after 48 hrs by sulforhodamine B assay; details: MDA-MB-468, 48 h; summary of the method: as §1
M14 = test: Antiproliferative activity against human M14 cells after 48 hrs by sulforhodamine B assay; details: M14, 48 h; summary of the method: as §1
A498 = test: Antiproliferative activity against human A498 cells after 48 hrs by sulforhodamine B assay; details: A498, 48 h; summary of the method: as §1
SK-OV-3 = test: Antiproliferative activity against human SKOV3 cells after 48 hrs by sulforhodamine B assay; details: SK-OV-3, 48 h; summary of the method: as §1
SF-295 = test: Antiproliferative activity against human SF295 cells after 48 hrs by sulforhodamine B assay; details: SF-295, 48 h; summary of the method: as §1
OVCAR-8 = test: Antiproliferative activity against human OVCAR8 cells after 48 hrs by sulforhodamine B assay; details: OVCAR-8, 48 h; summary of the method: as §1
SK-MEL-2 = test: Antiproliferative activity against human SK-MEL-2 cells after 48 hrs by sulforhodamine B assay; details: SK-MEL-2, 48 h; summary of the method: as §1
[1] = Antiproliferative activity against human HCC2998 cells after 48 hrs by sulforhodamine B assay; details: HCC 2998, 48 h; summary of the method: as §1
A549 = test: Antiproliferative activity against human A549 cells after 48 hrs by sulforhodamine B assay; details: A549, 48 h; summary of the method: as §1
MDA-MB-231 = test: Antiproliferative activity against human MDA-MB-231 cells after 48 hrs by sulforhodamine B assay; details: MDA-MB-231, 48 h; summary of the method: as §1
NCI-H322M = test: Antiproliferative activity against human NCI-H322M cells after 48 hrs by sulforhodamine B assay; summary of the method: as §1
U-251 = test: Antiproliferative activity against human U251 cells after 48 hrs by sulforhodamine B assay; details: U-251, 48 h; summary of the method: as §2
OVCAR-3 = test: Antiproliferative activity against human OVCAR3 cells after 48 hrs by sulforhodamine B assay; details: OVCAR-3, 48 h; summary of the method: as §1
CAKI-1 = test: Antiproliferative activity against human CAKI-1 cells after 48 hrs by sulforhodamine B assay; details: CAKI-1, 48 h; summary of the method: as §1
HL-60 = test: Antiproliferative activity against human HL60 (TB) cells after 48 hrs by sulforhodamine B assay; details: HL-60, 48 h
Summary of the method: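 NCI 60-cell panel protocol: cells in RPMI 1640 with 5% FBS and 2 mM L-glutamine, plated 24 h at 37 °C/5% CO2 before dosing. Compounds dissolved in DMSO and tested at five concentrations (10-fold or ½ log serial dilutions) for 48 h. Suspension cells fixed with 80% TCA (final 16%), SRB stained, absorbance at 515 nm. GI50 derived from time-zero-corrected growth.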

OVCAR-5 = test: Antiproliferative activity against human OVCAR5 cells after 48 hrs by sulforhodamine B assay; details: OVCAR-5, 48 h; summary of the method: as §1
NCI-H226 = test: Antiproliferative activity against human NCI-H226 cells after 48 hrs by sulforhodamine B assay; details: NCI-H226, 48 h; summary of the method: as §1
HCT-15 = test: Antiproliferative activity against human HCT15 cells after 48 hrs by sulforhodamine B assay; details: HCT-15, 48 h; summary of the method: as §1
[2] = read-out: pLC50 (the source's name) (converted)

`CN1CCN(CCCn2c(=O)c3sc4ncccc4c3n3nnc(-c4ccccc4)c23)CC1` showed a GI50 (MCF7) of 7.76 µM, an LC50 (MCF7) of 29.5 µM and a TGI (MCF7; read-out: pTGI (converted)) of 15.1 µM. The GI50 (NCI-H460) was 6.92 µM, the LC50 (NCI-H460) was 26.9 µM and the TGI (NCI-H460; read-out: pTGI (converted)) was 13.8 µM. The GI50 (HOP-92) was 5.75 µM, the CC50 (HOP-92; [2]) was 28.8 µM and the TGI (HOP-92; read-out: pTGI (converted)) was 12.9 µM. It also gave a GI50 (SNB-75) of 6.76 µM, an LC50 (concentration killing 50% of starting cells) (SNB-75) of 25.7 µM and a TGI (SNB-75; read-out: pTGI (converted)) of 13.2 µM. The GI50 (Malme-3M) was 9.33 µM, the LC50 (Malme-3M) was 33.9 µM and the TGI (Malme-3M; read-out: pTGI (converted)) was 17.8 µM. For the same compound, the GI50 (UACC-257) was 2.29 µM, the LC50 (UACC-257) was 20.4 µM and the TGI (UACC-257; read-out: pTGI (converted)) was 7.59 µM. The GI50 (PC-3) was 6.31 µM, the LC50 (PC-3) was 28.8 µM and the TGI (PC-3; read-out: pTGI (converted)) was 13.5 µM. It also gave a GI50 (OVCAR-4) of 7.24 µM, an LC50 (concentration killing 50% of cells) (OVCAR-4) of 26.9 µM and a TGI (OVCAR-4; read-out: pTGI (converted)) of 14.1 µM. The GI50 (SK-MEL-5) was 7.24 µM, the LC50 (SK-MEL-5) was 26.3 µM and the TGI (SK-MEL-5; read-out: pTGI (converted)) was 13.8 µM. For the same compound, the GI50 (MDA-MB-468) was 6.92 µM, the LC50 (MDA-MB-468) was 28.2 µM and the TGI (MDA-MB-468; read-out: pTGI (converted)) was 13.8 µM. It also gave a GI50 (M14) of 2.14 µM, an LC50 (M14) of 20.9 µM and a TGI (M14; read-out: pTGI (converted)) of 7.41 µM. For the same compound, the GI50 (A498) was 0.158 µM, the LC50 (A498) was 21.9 µM and the TGI (A498; read-out: pTGI (converted)) was 9.33 µM. The GI50 (SK-OV-3) was 8.91 µM, the LC50 (SK-OV-3) was 28.2 µM and the TGI (SK-OV-3; read-out: pTGI (converted)) was 15.8 µM. It also gave a GI50 (SF-295) of 5.62 µM, an LC50 (SF-295) of 26.9 µM and a TGI (SF-295; read-out: pTGI (converted)) of 12.3 µM. The GI50 (OVCAR-8) was 7.76 µM, the LC50 (OVCAR-8) was 30.2 µM and the TGI (OVCAR-8; read-out: pTGI (converted)) was 15.5 µM. It also gave a GI50 (SK-MEL-2) of 8.71 µM, an LC50 (SK-MEL-2) of 31.6 µM and a TGI (SK-MEL-2; read-out: pTGI (converted)) of 16.6 µM. For the same compound, the GI50 [1] was 6.76 µM, the LC50 [1] was 26.3 µM and the TGI ([1]; read-out: pTGI (converted)) was 13.5 µM. It also gave a GI50 (A549) of 6.76 µM, an LC50 (A549) of 28.2 µM and a TGI (A549; read-out: pTGI (converted)) of 13.8 µM. The GI50 (MDA-MB-231) was 6.92 µM, the LC50 (MDA-MB-231) was 26.9 µM and the TGI (MDA-MB-231; read-out: pTGI (converted)) was 13.5 µM. It also gave a GI50 (NCI-H322M) of 6.17 µM, an LC50 (NCI-H322M) of 26.9 µM and a TGI (NCI-H322M; read-out: pTGI (converted)) of 12.9 µM. For the same compound, the GI50 (U-251) was 5.25 µM, the LC50 (U-251) was 24 µM and the TGI (U-251; read-out: pTGI (converted)) was 11.2 µM. The GI50 (OVCAR-3) was 2.29 µM, the LC50 (OVCAR-3) was 20.4 µM and the TGI (OVCAR-3; read-out: pTGI (converted)) was 7.59 µM. The GI50 (CAKI-1) was 6.17 µM, the CC50 (CAKI-1; [2]) was 27.5 µM and the TGI (CAKI-1; read-out: pTGI (converted)) was 12.9 µM. The GI50 (HL-60) was 0.794 µM, the CC50 (HL-60; [2]) was 3.8 µM and the TGI (HL-60; read-out: pTGI (converted)) was 1.74 µM. The GI50 (OVCAR-5) was 8.91 µM, the LC50 (OVCAR-5) was 32.4 µM and the TGI (OVCAR-5; read-out: pTGI (converted)) was 17 µM. For the same compound, the GI50 (NCI-H226) was 7.41 µM, the LC50 (NCI-H226) was 31.6 µM and the TGI (NCI-H226; read-out: pTGI (converted)) was 15.1 µM. For the same compound, the GI50 (HCT-15) was 6.17 µM, the LC50 (HCT-15) was 28.2 µM and the TGI (HCT-15; read-out: pTGI (converted)) was 13.2 µM.
